Changes are numbered by the printed parent chain.
Legend:
[1] = biological target: T1, mTRPC6 mutant ^mE672D (Mus musculus, UniProt Q61143, E672D); assay: whole-cell patch-clamp, mTRPC6 mutant E672D; format: cell-based
T1 sequence (Q61143 1-930 E672D): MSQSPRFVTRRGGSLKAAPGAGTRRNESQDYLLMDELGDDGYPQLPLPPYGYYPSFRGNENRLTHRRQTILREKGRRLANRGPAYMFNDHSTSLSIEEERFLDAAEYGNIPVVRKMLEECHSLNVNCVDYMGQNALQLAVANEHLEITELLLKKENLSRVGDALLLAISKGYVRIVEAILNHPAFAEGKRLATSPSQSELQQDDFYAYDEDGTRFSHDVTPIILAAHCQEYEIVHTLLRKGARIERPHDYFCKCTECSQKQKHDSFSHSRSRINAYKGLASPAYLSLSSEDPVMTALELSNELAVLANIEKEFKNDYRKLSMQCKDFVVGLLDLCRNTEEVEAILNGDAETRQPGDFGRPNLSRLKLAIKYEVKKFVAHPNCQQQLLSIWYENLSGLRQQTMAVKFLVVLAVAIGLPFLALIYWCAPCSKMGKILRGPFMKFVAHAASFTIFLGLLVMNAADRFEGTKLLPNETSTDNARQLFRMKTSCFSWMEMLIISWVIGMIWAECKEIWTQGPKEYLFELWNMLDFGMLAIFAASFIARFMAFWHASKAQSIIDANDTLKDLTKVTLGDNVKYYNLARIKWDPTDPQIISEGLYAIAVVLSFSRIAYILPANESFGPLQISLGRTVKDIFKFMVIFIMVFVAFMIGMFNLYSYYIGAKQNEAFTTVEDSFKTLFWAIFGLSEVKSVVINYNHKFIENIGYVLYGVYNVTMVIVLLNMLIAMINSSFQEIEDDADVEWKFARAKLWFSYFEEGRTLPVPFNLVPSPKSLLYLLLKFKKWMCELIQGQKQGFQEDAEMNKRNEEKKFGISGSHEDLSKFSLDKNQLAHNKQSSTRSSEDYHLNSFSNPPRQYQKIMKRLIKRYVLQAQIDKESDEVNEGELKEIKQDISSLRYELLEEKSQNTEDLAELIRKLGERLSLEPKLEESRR
How it was run: (§1)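 Transiently transfected HEK293 cells expressing mouse or human TRPC6 WT, or sequence-verified mouse point mutants, recorded 24–48 h post-transfection. Conventional whole-cell clamp at −60 mV and 23 °C, gap-free; test compound applied by Y-tube. Pipette: CsCl/HEPES/BAPTA, 400 nM free Ca2+, pH 7.2. Bath: NaCl-based, 2 mM CaCl2, pH 7.4. EC50 from Hill fit of concentration–current data. Mutant screen used current ratios (10/5 μM or 3/1 μM). At least 3 transfection batches.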

[2] = biological target: T2, mTRPC6 mutant ^mE671C (Mus musculus, UniProt Q61143, E671C); assay: whole-cell patch-clamp, mTRPC6 mutant E671C; format: cell-based
T2 sequence (Q61143 1-930 E671C): T1 sequence (Q61143 1-930 E672D) with E671C, D672E
How it was run: as §1

[3] = tested on: mTRPC6 mutant ^mK688R; assay: whole-cell patch-clamp, mTRPC6 mutant K688R; format: cell-based, mouse; conditions: ^mK688R (S3 pocket)
How it was run: as §1

[4] = biological target: hTRPC6 mutant ^hK676R (Homo sapiens, UniProt Q9Y210, K676R); assay: whole-cell patch-clamp, hTRPC6 mutant K676R; format: cell-based
[5] = biological target: mTRPC6 mutant ^mN701A (Mus musculus, UniProt Q61143, N701A); assay: whole-cell patch-clamp, mTRPC6 mutant N701A; format: cell-based; conditions: saturated agonist
How it was run: as §1

[6] = tested on: mTRPC6 mutant ^mY657W; assay: whole-cell patch-clamp, mTRPC6 mutant Y657W; format: cell-based, mouse; conditions: ^mY657W (S1 pocket)
How it was run: as §1

[7] = biological target: hTRPC6 mutant ^hE672C (Homo sapiens, UniProt Q9Y210, E672C); assay: whole-cell patch-clamp, hTRPC6 mutant E672C; format: cell-based
[8] = biological target: mTRPC6 mutant ^mF678W (Mus musculus, UniProt Q61143, F678W); assay: whole-cell patch-clamp, mTRPC6 mutant F678W; format: cell-based; conditions: saturated agonist
How it was run: as §1

[9] = biological target: mTRPC6 mutant ^mV709A (Mus musculus, UniProt Q61143, V709A); assay: whole-cell patch-clamp, mTRPC6 mutant V709A; format: cell-based
How it was run: as §1

[10] = tested on: TRPC3/6/7; conditions: read-out: EC50 (concentration yielding half maximum response); measured by patch-clamp rather than calcium imaging; cited from earlier work

hTRPC6 mutant ^hK676R, sequence (Q9Y210 whole entry K676R): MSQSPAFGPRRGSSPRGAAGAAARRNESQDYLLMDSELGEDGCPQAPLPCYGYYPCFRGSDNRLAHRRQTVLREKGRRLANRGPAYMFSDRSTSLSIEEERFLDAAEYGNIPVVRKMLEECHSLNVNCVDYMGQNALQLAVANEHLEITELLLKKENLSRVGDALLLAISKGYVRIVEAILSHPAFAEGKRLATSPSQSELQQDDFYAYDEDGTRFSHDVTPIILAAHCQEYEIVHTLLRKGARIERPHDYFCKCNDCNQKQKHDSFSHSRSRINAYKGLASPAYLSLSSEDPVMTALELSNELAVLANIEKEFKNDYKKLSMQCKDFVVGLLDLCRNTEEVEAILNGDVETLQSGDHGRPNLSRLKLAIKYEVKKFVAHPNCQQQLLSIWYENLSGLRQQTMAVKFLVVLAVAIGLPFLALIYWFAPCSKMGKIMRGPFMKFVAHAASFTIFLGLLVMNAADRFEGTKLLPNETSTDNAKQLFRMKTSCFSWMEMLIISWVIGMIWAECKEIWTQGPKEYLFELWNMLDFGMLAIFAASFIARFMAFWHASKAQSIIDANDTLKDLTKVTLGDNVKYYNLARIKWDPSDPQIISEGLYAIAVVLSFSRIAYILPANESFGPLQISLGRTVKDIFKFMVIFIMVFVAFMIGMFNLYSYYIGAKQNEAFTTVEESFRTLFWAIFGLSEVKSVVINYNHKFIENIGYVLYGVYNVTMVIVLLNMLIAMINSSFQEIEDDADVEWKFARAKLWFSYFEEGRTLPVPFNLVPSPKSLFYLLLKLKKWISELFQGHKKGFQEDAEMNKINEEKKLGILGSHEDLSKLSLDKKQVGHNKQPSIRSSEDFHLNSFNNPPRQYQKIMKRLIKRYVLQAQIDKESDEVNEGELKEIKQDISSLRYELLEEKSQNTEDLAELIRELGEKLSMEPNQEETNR
mTRPC6 mutant ^mV709A, sequence (Q61143 whole entry V709A): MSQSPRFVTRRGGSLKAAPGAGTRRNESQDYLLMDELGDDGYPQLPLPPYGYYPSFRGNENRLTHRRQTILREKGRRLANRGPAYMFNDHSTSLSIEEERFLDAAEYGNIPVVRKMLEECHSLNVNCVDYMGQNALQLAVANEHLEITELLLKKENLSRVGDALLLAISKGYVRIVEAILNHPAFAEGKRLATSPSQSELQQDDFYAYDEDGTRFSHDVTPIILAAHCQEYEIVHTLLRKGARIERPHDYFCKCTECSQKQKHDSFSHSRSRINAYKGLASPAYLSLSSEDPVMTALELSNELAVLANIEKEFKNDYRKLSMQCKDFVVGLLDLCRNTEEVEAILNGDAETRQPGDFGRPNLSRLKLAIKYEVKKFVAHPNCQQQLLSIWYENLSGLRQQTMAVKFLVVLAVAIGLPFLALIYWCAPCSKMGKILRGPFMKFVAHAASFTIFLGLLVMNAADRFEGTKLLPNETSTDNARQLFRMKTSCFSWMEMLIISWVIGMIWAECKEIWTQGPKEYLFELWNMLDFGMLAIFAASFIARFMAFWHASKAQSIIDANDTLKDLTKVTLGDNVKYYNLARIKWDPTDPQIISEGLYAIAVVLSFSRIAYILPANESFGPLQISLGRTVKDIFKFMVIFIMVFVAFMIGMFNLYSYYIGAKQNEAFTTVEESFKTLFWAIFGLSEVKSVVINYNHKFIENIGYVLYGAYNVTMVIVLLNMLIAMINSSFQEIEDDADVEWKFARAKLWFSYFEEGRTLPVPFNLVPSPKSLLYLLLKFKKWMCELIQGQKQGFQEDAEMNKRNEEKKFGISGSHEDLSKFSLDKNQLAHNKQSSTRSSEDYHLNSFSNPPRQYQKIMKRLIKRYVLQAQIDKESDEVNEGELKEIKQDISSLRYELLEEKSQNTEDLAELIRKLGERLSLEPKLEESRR
mTRPC6 mutant ^mF678W, sequence (Q61143 whole entry F678W): as the sequence (Q61143 whole entry V709A) above, with F678W, A709V counted along it
mTRPC6 mutant ^mN701A, sequence (Q61143 whole entry N701A): as the sequence (Q61143 whole entry V709A) above, with N701A, A709V counted along it
hTRPC6 mutant ^hE672C, sequence (Q9Y210 whole entry E672C): as the sequence (Q9Y210 whole entry K676R) above, with E672C, R676K counted along it

CCOC(=O)N1CCC(c2cc(O)n3nc(C)c(-c4ccc(F)cc4)c3n2)CC1 [M085, Ethyl 4-(3-(4-fluorophenyl)-7-hydroxy-2-methylpyrazolo[1,5-a]pyrimidin-5-yl)piperidine-1-carboxylate]
EC50 [1]: 25.1 ± 5.64 µM
ratio of M085 activation current I10 μM/I5 μM ([1]; ^mE672D (S2 pocket)): 3.27 ± 0.91
Imax (maximal current density) ([1]; ^mE672D, 100 μM agonist): 10.28 ± 1.19 pA/pF
EC50 [2]: 23.3 ± 6.86 µM
ratio of M085 activation current I10 μM/I5 μM ([2]; ^mE671C (S2 pocket)): 4.16 ± 0.87
Imax (maximal current density) ([2]; ^mE671C, 100 μM agonist): 24.09 ± 4.53 pA/pF
agonist-mediated activation after DTNB treatment ([2]; mTRPC6^E671C, DTNB 2 mM): completely inhibited
agonist current after DTT removal of TNB moiety ([2]; mTRPC6^E671C, after DTNB then DTT 10 mM): partially “recovered”
ratio of M085 activation current I10 μM/I5 μM [3]: 1.80 ± 0.22
EC50 [4]: 44 ± 5.75 µM
agonist-induced current [5]: disappearance
ratio of M085 activation current I10 μM/I5 μM [6]: 1.68 ± 0.24
EC50 [7]: 50.2 ± 6.65 µM
agonist-induced current (channel function) [8]: complete loss of function
EC50 [9]: 6.95 ± 2.13 µM
EC50 [10]: 4.66 ± 0.03 µM

Source: publication PMC8458982 (The Journal of Biological Chemistry, 2021)
